Converted amounts (≈) assume the structure as drawn.
Experiments:
[1] = molecular target: Metabotropic glutamate receptor 7 (Rattus norvegicus, UniProt P35400); assay: Antagonist activity at rat mGluR7 expressed in CHO cells assessed as inhibition of LAP-induced intracellular calcium mobilization by FLIPR; format: functional, cell-based
Method in brief: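 CHO cells co-expressing mGluR7 and Gα15 were challenged with L-AP, and Ca2+ mobilization was read. IC50 was calculated from inhibition curves as the mean of at least two independent assays.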

[2] = Plasma concentration in Sprague-Dawley rat at 2 mg/kg, po after 0.5 hrs; format: ADME, organism-based; parameters: dose 2 mg/kg, route oral
[3] = Plasma clearance in Sprague-Dawley rat at 1 mg/kg, iv and 3 mg/kg, po
[4] = AUC in Sprague-Dawley rat at 1 mg/kg, iv and 3 mg/kg, po; conditions: plasma
[5] = Solubility at pH 7.4; format: physicochemical; conditions: buffer
[6] = Plasma concentration in Sprague-Dawley rat at 10 mg/kg, po after 0.5 hrs; format: ADME, organism-based; parameters: dose 10 mg/kg, route oral
Method in brief: (§1)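 Male Sprague-Dawley rats (7–10 weeks, 200–400 g, n = 3) were dosed orally at 10 mg/kg as a 0.5% methylcellulose suspension. Aortic blood was taken under isoflurane at 0.5 and 2 h, and brain at 2 h. Plasma and brain homogenate were deproteinized with threefold ethanol plus internal standard and analysed by LC–MS/MS against a relative calibration curve. B/P = brain (nmol/g) / plasma level.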

[7] = Oral bioavailability in Sprague-Dawley rat at 10 mg/kg; format: ADME, organism-based; conditions: in vivo, 3 mg/kg, in the assay text read “3 mg/kg” for “10 mg/kg”
Method in brief: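 Male SD rats (n = 3) were given a single iv dose of 1 mg/kg in PEG400/EtOH/H2O (50:10:40), or an oral gavage dose as a 0.5% methylcellulose aqueous suspension. Blood was sampled at multiple times up to 8 h. Plasma was deproteinized with ethanol containing internal standard. Values are means.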

[8] = Ratio of drug level in brain to plasma in Sprague-Dawley rat at 10 mg/kg, po after 2 hrs; format: ADME, organism-based; parameters: dose 10 mg/kg, route oral; conditions: read-out: BPR; method in brief: as §1

Sequence of Metabotropic glutamate receptor 7 (P35400 whole entry): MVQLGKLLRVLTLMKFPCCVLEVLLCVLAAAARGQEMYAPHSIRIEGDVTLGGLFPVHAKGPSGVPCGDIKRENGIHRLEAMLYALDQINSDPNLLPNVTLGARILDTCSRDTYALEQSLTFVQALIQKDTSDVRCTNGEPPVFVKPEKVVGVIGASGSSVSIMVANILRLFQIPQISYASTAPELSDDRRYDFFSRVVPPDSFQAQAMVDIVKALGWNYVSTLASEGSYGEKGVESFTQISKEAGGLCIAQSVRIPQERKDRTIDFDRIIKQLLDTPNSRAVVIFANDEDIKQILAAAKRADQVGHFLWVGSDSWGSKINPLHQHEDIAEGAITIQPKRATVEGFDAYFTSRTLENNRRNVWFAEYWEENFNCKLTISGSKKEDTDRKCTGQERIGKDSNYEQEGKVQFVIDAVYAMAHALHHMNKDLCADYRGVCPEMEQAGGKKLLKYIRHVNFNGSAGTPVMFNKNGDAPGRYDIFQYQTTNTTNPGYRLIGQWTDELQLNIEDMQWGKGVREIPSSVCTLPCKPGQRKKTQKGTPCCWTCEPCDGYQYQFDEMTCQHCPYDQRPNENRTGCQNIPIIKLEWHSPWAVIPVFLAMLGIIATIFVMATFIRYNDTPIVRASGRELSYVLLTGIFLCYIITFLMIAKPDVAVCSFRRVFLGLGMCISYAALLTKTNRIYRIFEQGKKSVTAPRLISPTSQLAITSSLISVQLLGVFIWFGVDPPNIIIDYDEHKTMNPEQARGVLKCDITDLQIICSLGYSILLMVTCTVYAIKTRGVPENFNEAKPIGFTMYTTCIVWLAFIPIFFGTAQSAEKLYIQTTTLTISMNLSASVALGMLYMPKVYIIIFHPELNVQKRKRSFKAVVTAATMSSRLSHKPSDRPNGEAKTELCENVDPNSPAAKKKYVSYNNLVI

| Structure (SMILES) | IC50 [1] | further results |
| --- | --- | --- |
| COc1ccc(-c2cc3onc(-c4ccccc4)c3c(=O)n2C)cc1 | 22 nM |  |
| Cn1c(-c2ccc3c(c2)OCO3)cc2onc(-c3ccccc3)c2c1=O | 26 nM |  |
| COc1ccc(-c2noc3cc(-c4ccccc4)n(C)c(=O)c23)cc1 | 29 nM |  |
| Cn1c(-c2ccccc2)cc2onc(-c3ccncc3)c2c1=O | 101 nM |  |
| CN(C)c1ccc(-c2cc3onc(-c4ccccc4)c3c(=O)n2C)cc1 | 140 nM |  |
| COc1ccc(-c2cc3onc(-c4ccncc4)c3c(=O)n2C)cc1 | 26 nM | concentration at 0.5 h [2]: 3.9 µM; clearance [3]: 1 mL/min/kg; AUC [4]: 0.71 µM·h; solubility [5]: 3.3 µg/mL (≈ 9.9 µM); concentration at 0.5 h [6]: 5.1 µM; bioavailability [7]: 65%; Kp at 2 h [8]: 1 |
| CN(C)c1cccc(-c2cc3onc(-c4ccccc4)c3c(=O)n2C)c1 | 31 nM |  |
| Cn1c(-c2cccc(C(F)(F)F)c2)cc2onc(-c3ccccc3)c2c1=O | 96 nM |  |
| COc1ccc(-c2cc3onc(-c4ccccc4)c3c(=O)n2C)cc1F | 210 nM |  |
| COc1cccc(-c2noc3cc(-c4ccccc4)n(C)c(=O)c23)c1 | 12 nM |  |
| CCCc1ccc(-c2cc3onc(-c4ccccc4)c3c(=O)n2C)cc1 | 150 nM |  |
| COc1ccccc1-c1noc2cc(-c3ccccc3)n(C)c(=O)c12 | 21 nM |  |
| Cc1ccc(-c2cc3onc(-c4ccccc4)c3c(=O)n2C)cc1 | 51 nM |  |
| Cn1c(-c2ccc(F)cc2)cc2onc(-c3ccccc3)c2c1=O | 72 nM |  |
| Cn1c(-c2ccccc2)cc2onc(-c3ccccc3)c2c1=O | 20 nM | solubility [5]: 0.17 µg/mL (≈ 0.562 µM) |
| Cn1c(-c2ccccc2)cc2onc(-c3cccnc3)c2c1=O | 240 nM |  |
| Cn1c(-c2ccccc2)cc2onc(-c3ccccn3)c2c1=O | 1000 nM |  |
| CCn1c(-c2ccccc2)cc2onc(-c3ccccc3)c2c1=O | 910 nM |  |
| CC(C)n1c(-c2ccccc2)cc2onc(-c3ccccc3)c2c1=O | > 10000 nM |  |
| CC(C)Oc1ccc(-c2cc3onc(-c4ccccc4)c3c(=O)n2C)cc1 | > 10000 nM |  |
| COc1ccc(-c2cc3onc(-c4ccccc4)c3c(=O)n2C)cc1Br | 580 nM |  |

Reference: ChEMBL document CHEMBL1153226, “Isoxazolopyridone derivatives as allosteric metabotropic glutamate receptor 7 antagonists” (Bioorg Med Chem Lett, 2010)
